# Screening results deposited in PubChem BioAssay by several laboratories.
# SUMO Mot1 rescue: yeast Mot1-301 growth rescue at high temperature, primary screen, SUMOylation pathway inhibitor project, S. cerevisiae, ATP luminescence, 38.5C; S. cerevisiae Mot1-301 growth rescue; percent above DMSO median, 100 means doubled; growth rescue, % at 18.8 µM; 1% of 320,000 active;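 active means every valid replicate shows activation above 250% relative to neutral control wells; inactive means the rest, any valid replicate at or below 250%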;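 further: OY570 slx delta 5 strain wells were the positive control but not used for scaling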
# NALP1 inh: NALP1 inflammasome inhibitors in reconstituted yeast, colorimetric, S. cerevisiae, triplicate retest; S. cerevisiae NALP1/ASC/caspase-1 growth, X-gal OD620, 72 h; inhibition, % at 10 µM; 0.61% of 280,000 active; AID 2071, 2009; in the data active means inhibition mostly above about 24%, no sharp cut-off; inactive means mostly below about 32%
# PolyA inhibitor: polyadenylation inhibitors in yeast reporter cells, primary screen, luminescence, S. cerevisiae; S. cerevisiae SKY197-pL101 polyadenylation reporter, beta-gal luminescence; efflux-impaired pdr1/pdr3 knockout yeast; score 100 = 6 SD above DMSO; AID 1875, 2009; 0.02% of 300,000 active; activity score, % at 12 µM;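 active means lowest replicate activity score at least 50, where 100 means six control SD above control mean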;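 further: yeast exposed to compound for 9 h at 30 °C; higher score means more reporter readthrough which indicates perturbed polyadenylation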
# VIM-2 inhibitor: VIM-2 metallo-beta-lactamase inhibitors, primary screen, biochemical, epi-absorbance readout, Pseudomonas aeruginosa enzyme. purified VIM-2, nitrocefin hydrolysis, epi-absorbance fluorescence. inhibition, % at 5.6 µM. 0.89% of 290,000 active;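 active means inhibition above the mean of all tested compounds plus 3 SD, cutoff set per screening run, cut at about 7.5% in these data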;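 further: red hydrolysis product quenches plate fluorescence so inhibitors raise well fluorescence; 0% = enzyme with DMSO and 100% = DMSO without enzyme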
# NALP3 yeast inh: NALP3 inflammasome inhibitors in reconstituted yeast, primary screen, luminescence, uHTS | Yeast reconstituted NLRP3/ASC/caspase-1, beta-gal luminescence, 24 h | inhibition, % at 10 µM | 0.39% of 330,000 active | AID 2825, 2010;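 active means inhibition of 50% or more; inactive means inhibition below 50%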;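 further: plate controls were induced DMSO wells for no effect and uninduced yeast grown without galactose for full effect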
# IMP-1 inh: IMP-1 metallo-beta-lactamase inhibitors, primary screen, biochemical, epi-absorbance readout, Pseudomonas aeruginosa enzyme | metallo-beta-lactamase IMP-1 (Pseudomonas aeruginosa) | purified IMP-1, nitrocefin hydrolysis, epi-absorbance fluorescence | inhibition, % at 5.6 µM | 0.45% of 290,000 active | AID 1556, 2009;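 active means inhibition above the mean plus 3 SD of all compounds in the same screening run, cut at about 4.5% in these data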;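 further: 0% = IMP-1 with DMSO and 100% = DMSO wells lacking enzyme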
#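 System: purified recombinant IMP-1 beta-lactamase. Medium: Zinc- and detergent-supplemented HEPES buffer, pH 7.1. Compound: one 5.6 µM dose […]. Schedule: 15 min preincubation plus 25 min reaction at 25 °C. Technique: Epi-absorbance fluorescence, 480 nm excitation, 530 nm emission.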
# * hit, by the source's call; i = inactive; / = not tested or not shown. Sampled rows, rich in hits. Any-hit rate of the full collection: about 2.9%.
SMILES,SUMO Mot1 rescue,NALP1 inh,PolyA inhibitor,VIM-2 inhibitor,NALP3 yeast inh,IMP-1 inh
CC(=O)C(Cc1ccccc1)NC(=O)COC(=O)c1cccc(C)c1[N+](=O)[O-] (stereo not drawn),8.1,/,/,/,17.1,/
O=[N+]([O-])c1ccc(/C=C/C2=NN(c3ccccc3)C(c3ccco3)C2)o1 (stereo not drawn),/,-6.2,-3.1,4.5,/,5.5*
CCOc1ccc(-c2cc(C(=O)NCCCn3ccnc3)c3ccccc3n2)cc1,20.5,-0.9,-7.9,-2.8,22.9,-4.3
CN(C)C(=O)/C(=C\c1ccc(-c2cccc([N+](=O)[O-])c2)o1)NC(=O)c1ccccc1,15.1,-3.0,-16.9,9.2*,11.2,0.5
CCNc1c(NS(=O)(=O)c2ccc([N+](=O)[O-])cc2)c(=O)oc2ccccc12,-23.8,22.3,-9.1,-0.6,1.8,-0.6
CCCCNC(=O)CSc1nnc(Cc2ccccc2)n1CC,-9.2,-5.8,-14.9,-1.1,15.2,4.5*
Clc1ccc(N2CCN(c3cnc4ccccc4n3)CC2)cc1,10.8,49.0,-7.3,-4.7,22.2,-2.6
Cc1cc(Nc2ccc(Cl)cc2)nc(NCc2ccccc2)n1,-10.1,76.4*,9.9,-1.8,26.1,-1.8
O=C1C2C(C(=O)N1/N=C/c1cc(Br)cc([N+](=O)[O-])c1O)C1C=CC2C12CC2 (stereo not drawn),2.4,47.4,12.0,-4.3,33.0,7.0*
COc1cccc(OC)c1C(=O)OCCCOC(=O)c1c(OC)cccc1OC,-25.0,28.5*,5.5,-1.7,10.7,-1.3
Cc1cc(NCCN2CCOCC2)n2nc(C)c(-c3ccc(Cl)cc3)c2n1,53.3,10.9,-32.4,-2.5,17.8,-4.8
Brc1ccc(C2=Nn3cnnc3SC2)cc1,408.4,17.4,13.4,1.4,16.9,-0.1
COC(=O)c1ccc(NS(=O)(=O)c2ccccc2)o1,493.6,1.2,8.1,-1.9,9.0,4.9*
COC(=O)c1c(C(=O)OC)c(-c2ccc(F)cc2)n2c1CSC2,1.2,1.6,-5.3,0.0,29.2,-3.4
Cc1sc(N)nc1-c1ccc(Oc2ccccc2)cc1,39.9,95.4*,-49.7,-4.6,37.4,2.6
CCn1nc(C)cc1C(=O)N1CCc2c([nH]c3ccccc23)C1c1cc(F)ccc1F (stereo not drawn),479.2*,14.1,-26.8,1.0,16.2,-0.2
CSc1nc(NCC(C)C)c2c3c(sc2n1)CN(C)CC3,-34.8,16.2,-9.4,8.4*,19.0,-0.3
CCn1c(=O)c2cc(C(=O)NCCOC)sc2c2ccccc21,1.4,1.5,6.2,8.3*,17.3,-5.3
COc1cc(OC)cc(C(=O)Nc2ccc(Cn3ccnc3)cc2)c1,-34.4,16.8,12.3,4.7,6.3,-2.5
O=C(COC(=O)c1cc(Br)ccc1O)NNC(=O)c1cccs1,-5.0,/,/,/,2.3,/
CCCn1c2ccccc2c2cnn(CC(=O)N3CCN(C4CCCCC4)CC3)c(=O)c21,-1.8,17.9,2.5,7.8*,9.4,0.9
CC(=O)N/C(=C\c1ccccc1)C(=O)OCc1ccc(F)cc1,22.5,-5.1,21.4,-1.7,9.2,2.6
COc1cccc(CNC(=O)Cc2ccc(-c3ccccc3)cc2)c1,-10.8,-10.6,7.2,-1.1,20.8,19.5*
COc1ccc(OCCCN(C)Cc2ccccc2)cc1,9.2,37.6*,-2.5,-0.6,21.4,-2.9
CCC1Sc2ccccc2N(CC(=O)NC2CC2)C1=O (stereo not drawn),/,2.7,0.7,-1.0,-12.8,-1.8
SMILES,SUMO Mot1 rescue,NALP1 inh,PolyA inhibitor,VIM-2 inhibitor,NALP3 yeast inh,IMP-1 inh
CCCN(CCC)CCNC(=O)c1cc2c(=O)n(CC)c3ccccc3c2s1,7.7,/,-6.7,10.3*,0.4,-1.1
COc1ccc(-c2nn3c(-c4ccncc4)nnc3s2)cc1OC,/,/,/,10.3*,/,-2.8
Cc1onc(-c2ccccc2)c1C(=O)Nc1nncs1,135.3,5.1,-7.9,1.0,8.1,-2.0
Cc1cc(S(=O)(=O)N2CCOCC2)c(C)s1,0.3,3.4,9.5,-2.2,19.7,-1.4
O=c1c2ccccc2oc2ccc(Oc3ccccc3)cc12,-8.1,10.4,5.7,-0.2,20.6,-3.0
CC(C)[C@@H](CSc1ccccc1)N1CCN(Cc2ccccc2)CCC1=O,1.4,-8.5,-7.4,-0.8,28.8,-0.7
COc1ccc(Nc2cc(C)c3c(O)cccc3n2)cc1,-0.5,/,-7.8,8.8*,0.7,-1.2
Cc1ccc(N2C(=O)c3cccc4c(N)ccc(c34)C2=O)c2cccnc12,4.1,/,0.6,4.8,-1.8,5.7*
CC(NC(=O)C12CC3CC(C)(CC(C)(C3)C1)C2)c1ccncc1 (stereo not drawn),16.3,0.9,6.6,-2.3,15.4,-1.6
OC(CNCCc1ccc(C(F)(F)F)cc1)COc1ccc2ccccc2c1 (stereo not drawn),33.5,96.0*,1.4,-1.7,27.0,-0.7
COc1ccc(/C=N/Nc2cc(C)nc3ccccc23)cc1,-5.3,-6.1,7.9,7.5,21.0,-0.8
COc1cc(/C=N/n2cc(-c3ccccc3)[nH]c2=S)cc(OC)c1O,540.1*,-22.6,2.6,-5.4,8.7,-2.6
Cc1ccc2oc(=O)c3cc(C(=O)N4CCN(C(=O)c5ccco5)CC4)sc3c2c1,22.5,10.7,-26.4,-1.5,7.2,-0.1
CC(=O)Nc1cccc2c1C(=O)N(c1ccccc1OC(C)=O)C2=O,i,4.4,2.9,-0.4,15.6,0.3
Cc1ccc2nc(C)c3c(c2c1)N(c1ccc(F)cc1)CC3,104.2,/,8.3,10.9*,23.5,-1.1
CCCCCCSc1ccc([C@H]2N[C@@](C)(C(=O)OC)[C@H]3C(=O)N(C)C(=O)[C@@H]23)cc1,-8.5,/,14.9,/,17.9,/
CCN(C(=O)CSc1nnc(SC)s1)c1c(N)n(Cc2ccccc2)c(=O)[nH]c1=O,3.0,/,/,/,7.4,/
O=C(/C=C/c1ccccc1Cl)c1ccc(O)cc1,12.2,19.7,-12.6,-1.9,29.6,-2.8
CC1CCCC(NS(=O)(=O)c2ccc3c(c2)OCCO3)C1C (stereo not drawn),161.8,27.1*,-6.4,-2.1,36.4,-3.6
COc1cccc(NC(=O)C23CCC(C)(C(=O)O2)C3(C)C)c1 (stereo not drawn),/,38.8*,9.4,-4.5,1.0,-2.8
COc1ccc(-n2nc([N+](=O)[O-])c(=NC3CCN(Cc4ccccc4)CC3)n2O)cc1,346.9,17.8,-13.3,-2.3,19.7,9.4*
